Source: the M2OR odorant receptor database
Changes are numbered by the printed parent chain.

What was measured:
Settings in all cases: stereoisomer not certain
OR11H12 (Homo sapiens) = molecular target: T1, OR11H12 (Homo sapiens) (UniProt B2RN74)
T1 sequence (whole entry): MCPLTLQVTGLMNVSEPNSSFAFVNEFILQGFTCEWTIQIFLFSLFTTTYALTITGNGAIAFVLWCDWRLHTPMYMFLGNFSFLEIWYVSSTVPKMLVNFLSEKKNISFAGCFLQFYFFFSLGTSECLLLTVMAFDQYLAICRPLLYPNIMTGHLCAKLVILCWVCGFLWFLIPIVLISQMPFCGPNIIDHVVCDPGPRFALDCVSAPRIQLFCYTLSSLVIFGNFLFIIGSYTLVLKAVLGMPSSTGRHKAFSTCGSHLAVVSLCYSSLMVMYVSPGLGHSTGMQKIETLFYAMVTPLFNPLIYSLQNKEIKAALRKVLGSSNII
Outline: (§1)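 Each receptor–molecule pair is labelled responsive or non-responsive (inactive) according to whether the original authors judged the measured signal statistically different from baseline. The data were taken from the main text and supplementary material of published papers and checked for typos and inconsistencies. Assay methods differed by source, with transient luciferase assays in mammalian cell lines being common.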

OR11H2 (Homo sapiens) = molecular target: T2, OR11H2 (Homo sapiens) (UniProt Q8NH07)
T2 sequence (whole entry): T1 sequence (whole entry) with Q7H, T33S, T49I, W68R, C156Y, M181K, R199L, S269P
Outline: as §1

OR11H4 (Homo sapiens) = molecular target: T3, OR11H4 (Homo sapiens) (UniProt Q8NGC9)
T3 sequence (whole entry): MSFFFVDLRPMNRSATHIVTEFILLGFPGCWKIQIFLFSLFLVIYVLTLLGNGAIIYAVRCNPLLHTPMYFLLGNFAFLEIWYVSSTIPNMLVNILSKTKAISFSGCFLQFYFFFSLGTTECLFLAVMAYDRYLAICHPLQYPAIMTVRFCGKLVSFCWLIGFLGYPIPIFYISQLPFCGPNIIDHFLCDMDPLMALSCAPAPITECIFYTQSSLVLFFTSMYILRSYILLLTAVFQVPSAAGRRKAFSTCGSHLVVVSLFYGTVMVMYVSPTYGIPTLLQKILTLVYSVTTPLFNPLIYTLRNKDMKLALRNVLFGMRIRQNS
Outline: as §1

OR11H6 (Homo sapiens) = molecular target: T4, OR11H6 (Homo sapiens) (UniProt Q8NGC7)
T4 sequence (whole entry): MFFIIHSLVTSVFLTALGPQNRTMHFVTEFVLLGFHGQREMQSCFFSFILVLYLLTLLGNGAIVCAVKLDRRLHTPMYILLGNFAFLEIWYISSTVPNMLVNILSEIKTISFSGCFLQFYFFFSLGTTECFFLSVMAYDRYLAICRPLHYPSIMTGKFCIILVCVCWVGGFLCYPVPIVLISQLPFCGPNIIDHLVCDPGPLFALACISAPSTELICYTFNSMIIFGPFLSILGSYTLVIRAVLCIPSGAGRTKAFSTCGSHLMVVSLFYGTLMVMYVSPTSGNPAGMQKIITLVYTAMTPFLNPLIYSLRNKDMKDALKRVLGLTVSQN
Outline: as §1

OR11L1 (Homo sapiens) = molecular target: T5, OR11L1 (Homo sapiens) (UniProt Q8NGX0)
T5 sequence (whole entry): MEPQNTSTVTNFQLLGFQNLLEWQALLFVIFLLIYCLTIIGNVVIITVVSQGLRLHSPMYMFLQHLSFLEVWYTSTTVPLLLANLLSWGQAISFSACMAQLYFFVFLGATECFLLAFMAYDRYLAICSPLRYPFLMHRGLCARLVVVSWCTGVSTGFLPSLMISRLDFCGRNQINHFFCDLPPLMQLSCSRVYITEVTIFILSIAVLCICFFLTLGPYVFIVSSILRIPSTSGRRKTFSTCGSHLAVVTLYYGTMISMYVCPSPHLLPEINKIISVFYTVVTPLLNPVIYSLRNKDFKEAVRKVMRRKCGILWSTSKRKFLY
Outline: as §1

OR12D2 (Homo sapiens) = molecular target: T6, OR12D2 (Homo sapiens) (UniProt P58182)
T6 sequence (whole entry): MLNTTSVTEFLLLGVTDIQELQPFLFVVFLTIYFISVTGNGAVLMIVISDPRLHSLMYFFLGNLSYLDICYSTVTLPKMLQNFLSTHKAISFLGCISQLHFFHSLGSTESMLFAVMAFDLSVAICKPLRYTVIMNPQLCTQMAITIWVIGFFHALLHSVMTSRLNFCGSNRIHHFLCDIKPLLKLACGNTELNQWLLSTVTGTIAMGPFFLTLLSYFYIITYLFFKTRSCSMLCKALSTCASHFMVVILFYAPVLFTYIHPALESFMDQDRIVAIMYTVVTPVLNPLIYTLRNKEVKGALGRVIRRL
Outline: as §1

OR12D3 (Homo sapiens) = molecular target: T7, OR12D3 (Homo sapiens) (UniProt Q9UGF7)
T7 sequence (whole entry): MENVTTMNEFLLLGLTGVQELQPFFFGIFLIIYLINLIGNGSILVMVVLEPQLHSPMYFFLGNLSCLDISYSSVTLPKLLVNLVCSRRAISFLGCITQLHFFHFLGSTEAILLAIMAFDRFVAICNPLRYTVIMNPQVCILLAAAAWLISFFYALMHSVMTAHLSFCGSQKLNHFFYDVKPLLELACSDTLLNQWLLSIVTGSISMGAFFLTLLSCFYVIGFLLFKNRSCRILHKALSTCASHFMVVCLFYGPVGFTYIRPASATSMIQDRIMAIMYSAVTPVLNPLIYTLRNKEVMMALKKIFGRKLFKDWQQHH
Outline: as §1

OR13A1 (Homo sapiens) = molecular target: T8, OR13A1 (Homo sapiens) (UniProt Q8NGR1)
T8 sequence (whole entry): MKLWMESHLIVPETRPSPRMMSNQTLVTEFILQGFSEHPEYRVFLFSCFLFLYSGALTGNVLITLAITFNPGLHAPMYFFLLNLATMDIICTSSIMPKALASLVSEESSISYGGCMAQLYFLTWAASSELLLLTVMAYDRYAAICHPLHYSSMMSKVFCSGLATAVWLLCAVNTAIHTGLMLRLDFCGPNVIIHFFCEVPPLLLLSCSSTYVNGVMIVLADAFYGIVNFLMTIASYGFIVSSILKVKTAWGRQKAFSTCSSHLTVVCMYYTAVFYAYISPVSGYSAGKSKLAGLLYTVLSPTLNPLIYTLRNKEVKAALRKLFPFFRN
Outline: as §1

OR13C2 (Homo sapiens) = molecular target: T9, OR13C2 (Homo sapiens) (UniProt Q8NGS9)
T9 sequence (whole entry): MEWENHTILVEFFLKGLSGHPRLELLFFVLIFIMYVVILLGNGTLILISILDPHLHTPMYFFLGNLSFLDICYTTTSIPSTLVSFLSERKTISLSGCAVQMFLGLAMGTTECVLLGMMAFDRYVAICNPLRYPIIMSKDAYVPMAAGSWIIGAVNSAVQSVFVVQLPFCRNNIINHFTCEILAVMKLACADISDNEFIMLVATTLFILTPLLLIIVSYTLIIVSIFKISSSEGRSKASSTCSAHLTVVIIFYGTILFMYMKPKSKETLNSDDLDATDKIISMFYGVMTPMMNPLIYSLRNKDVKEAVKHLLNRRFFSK
Outline: as §1

OR13C3 (Homo sapiens) = molecular target: T10, OR13C3 (Homo sapiens) (UniProt Q8NGS6)
T10 sequence (whole entry): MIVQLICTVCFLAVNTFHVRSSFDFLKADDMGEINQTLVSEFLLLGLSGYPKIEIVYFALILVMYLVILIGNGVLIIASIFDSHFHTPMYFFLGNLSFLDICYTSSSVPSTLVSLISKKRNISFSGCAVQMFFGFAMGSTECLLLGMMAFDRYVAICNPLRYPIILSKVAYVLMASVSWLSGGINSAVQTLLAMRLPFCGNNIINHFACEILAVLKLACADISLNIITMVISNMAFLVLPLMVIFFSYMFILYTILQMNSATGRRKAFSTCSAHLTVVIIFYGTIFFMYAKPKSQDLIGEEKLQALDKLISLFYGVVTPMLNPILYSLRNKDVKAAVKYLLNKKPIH
Outline: as §1

OR13C4 (Homo sapiens) = molecular target: T11, OR13C4 (Homo sapiens) (UniProt Q8NGS5)
T11 sequence (whole entry): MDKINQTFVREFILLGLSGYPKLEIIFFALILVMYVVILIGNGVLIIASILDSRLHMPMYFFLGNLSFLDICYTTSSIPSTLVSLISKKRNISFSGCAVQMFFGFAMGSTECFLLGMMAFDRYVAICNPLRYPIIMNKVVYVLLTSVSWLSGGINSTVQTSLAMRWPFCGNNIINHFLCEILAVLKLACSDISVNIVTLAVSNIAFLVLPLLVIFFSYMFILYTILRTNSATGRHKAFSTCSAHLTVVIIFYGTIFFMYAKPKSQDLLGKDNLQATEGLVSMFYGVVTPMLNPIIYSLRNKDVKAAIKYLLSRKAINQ
Outline: as §1

OR13C5 (Homo sapiens) = molecular target: T12, OR13C5 (Homo sapiens) (UniProt Q8NGS8)
T12 sequence (whole entry): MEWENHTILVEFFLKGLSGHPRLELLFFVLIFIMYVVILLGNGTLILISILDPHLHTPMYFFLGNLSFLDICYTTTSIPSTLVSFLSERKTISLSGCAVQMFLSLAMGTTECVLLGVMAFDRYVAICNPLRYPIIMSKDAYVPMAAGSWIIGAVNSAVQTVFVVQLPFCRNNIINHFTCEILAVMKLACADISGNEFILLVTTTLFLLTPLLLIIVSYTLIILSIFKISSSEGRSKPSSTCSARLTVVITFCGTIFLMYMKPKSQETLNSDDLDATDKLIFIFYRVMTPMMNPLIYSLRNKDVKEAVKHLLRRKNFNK
Outline: as §1

OR13C8 (Homo sapiens) = molecular target: T13, OR13C8 (Homo sapiens) (UniProt Q8NGS7)
T13 sequence (whole entry): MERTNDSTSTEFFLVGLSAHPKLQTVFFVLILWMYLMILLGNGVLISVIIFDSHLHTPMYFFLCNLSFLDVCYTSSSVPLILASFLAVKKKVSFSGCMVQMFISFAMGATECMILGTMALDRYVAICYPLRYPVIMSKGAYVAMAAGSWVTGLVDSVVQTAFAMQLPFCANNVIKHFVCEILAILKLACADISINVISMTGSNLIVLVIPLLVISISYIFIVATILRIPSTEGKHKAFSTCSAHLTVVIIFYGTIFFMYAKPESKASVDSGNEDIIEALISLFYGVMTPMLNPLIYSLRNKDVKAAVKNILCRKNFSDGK
Outline: as §1

OR13C9 (Homo sapiens) = molecular target: T14, OR13C9 (Homo sapiens) (UniProt Q8NGT0)
T14 sequence (whole entry): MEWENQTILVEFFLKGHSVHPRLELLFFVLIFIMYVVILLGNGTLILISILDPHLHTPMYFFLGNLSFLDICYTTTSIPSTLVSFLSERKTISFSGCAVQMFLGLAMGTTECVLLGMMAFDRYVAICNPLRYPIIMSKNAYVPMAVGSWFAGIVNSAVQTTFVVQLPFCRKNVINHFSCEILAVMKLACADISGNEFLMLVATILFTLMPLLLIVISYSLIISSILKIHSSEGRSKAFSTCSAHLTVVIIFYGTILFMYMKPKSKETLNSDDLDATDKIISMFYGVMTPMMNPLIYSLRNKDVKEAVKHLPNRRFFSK
Outline: as §1

OR13D1 (Homo sapiens) = molecular target: T15, OR13D1 (Homo sapiens) (UniProt Q8NGV5)
T15 sequence (whole entry): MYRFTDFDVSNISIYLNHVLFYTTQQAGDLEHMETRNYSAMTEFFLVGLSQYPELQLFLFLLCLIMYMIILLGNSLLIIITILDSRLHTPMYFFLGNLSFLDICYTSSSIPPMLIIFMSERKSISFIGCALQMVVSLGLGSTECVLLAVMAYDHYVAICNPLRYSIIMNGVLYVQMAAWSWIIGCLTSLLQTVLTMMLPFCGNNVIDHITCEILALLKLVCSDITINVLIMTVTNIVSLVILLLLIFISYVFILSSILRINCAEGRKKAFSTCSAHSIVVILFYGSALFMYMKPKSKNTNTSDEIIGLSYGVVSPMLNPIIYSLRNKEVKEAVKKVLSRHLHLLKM
Outline: as §1

OR13F1 (Homo sapiens) = molecular target: T16, OR13F1 (Homo sapiens) (UniProt Q8NGS4)
T16 sequence (whole entry): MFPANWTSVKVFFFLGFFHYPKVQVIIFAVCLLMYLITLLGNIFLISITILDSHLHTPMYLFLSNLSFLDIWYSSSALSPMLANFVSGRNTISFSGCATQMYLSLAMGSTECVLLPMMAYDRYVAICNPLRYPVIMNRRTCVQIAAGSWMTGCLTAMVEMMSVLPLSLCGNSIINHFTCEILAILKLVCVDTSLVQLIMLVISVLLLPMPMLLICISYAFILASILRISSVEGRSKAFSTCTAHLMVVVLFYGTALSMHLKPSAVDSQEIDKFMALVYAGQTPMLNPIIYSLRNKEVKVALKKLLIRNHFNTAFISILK
Outline: as §1

OR13G1 (Homo sapiens) = molecular target: T17, OR13G1 (Homo sapiens) (UniProt Q8NGZ3)
T17 sequence (whole entry): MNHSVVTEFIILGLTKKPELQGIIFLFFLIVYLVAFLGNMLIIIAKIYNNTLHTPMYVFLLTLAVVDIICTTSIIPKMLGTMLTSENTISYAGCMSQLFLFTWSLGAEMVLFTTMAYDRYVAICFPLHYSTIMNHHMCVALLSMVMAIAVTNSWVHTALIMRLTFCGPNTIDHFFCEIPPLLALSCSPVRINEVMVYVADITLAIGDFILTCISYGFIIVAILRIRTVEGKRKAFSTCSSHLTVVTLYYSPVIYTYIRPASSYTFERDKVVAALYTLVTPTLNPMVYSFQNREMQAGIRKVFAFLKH
Outline: as §1

OR11H7 (Homo sapiens) = OR11H7 (Homo sapiens) (UniProt Q8NGC8)
Outline: as §1

OR12D1 (Homo sapiens) = OR12D1 (Homo sapiens) (UniProt P0DN82)
Outline: as §1

OR13C7 (Homo sapiens) = OR13C7 (Homo sapiens) (UniProt P0DN81)
Outline: as §1

Measured: odorant receptor agonist call;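 also: active if original authors judged signal statistically different from baseline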

Sequence of OR13C7 (Homo sapiens) (P0DN81 whole entry): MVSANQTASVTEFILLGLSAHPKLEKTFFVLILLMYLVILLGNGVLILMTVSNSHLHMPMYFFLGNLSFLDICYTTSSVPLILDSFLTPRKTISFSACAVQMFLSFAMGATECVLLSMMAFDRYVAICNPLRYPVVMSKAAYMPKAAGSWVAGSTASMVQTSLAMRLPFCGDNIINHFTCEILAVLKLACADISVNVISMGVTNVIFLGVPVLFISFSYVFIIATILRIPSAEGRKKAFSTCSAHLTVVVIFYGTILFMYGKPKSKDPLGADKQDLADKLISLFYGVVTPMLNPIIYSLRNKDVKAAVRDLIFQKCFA
Sequence of OR12D1 (Homo sapiens) (P0DN82 as listed by the source): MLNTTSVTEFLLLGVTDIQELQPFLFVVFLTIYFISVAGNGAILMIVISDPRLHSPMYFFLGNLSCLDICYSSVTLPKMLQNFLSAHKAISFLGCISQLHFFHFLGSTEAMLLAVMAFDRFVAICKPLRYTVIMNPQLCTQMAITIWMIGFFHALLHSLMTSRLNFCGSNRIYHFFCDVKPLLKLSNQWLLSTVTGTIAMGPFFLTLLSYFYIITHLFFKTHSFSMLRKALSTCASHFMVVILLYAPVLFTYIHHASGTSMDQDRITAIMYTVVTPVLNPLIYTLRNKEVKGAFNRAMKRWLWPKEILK
Sequence of OR11H7 (Homo sapiens) (Q8NGC8 whole entry): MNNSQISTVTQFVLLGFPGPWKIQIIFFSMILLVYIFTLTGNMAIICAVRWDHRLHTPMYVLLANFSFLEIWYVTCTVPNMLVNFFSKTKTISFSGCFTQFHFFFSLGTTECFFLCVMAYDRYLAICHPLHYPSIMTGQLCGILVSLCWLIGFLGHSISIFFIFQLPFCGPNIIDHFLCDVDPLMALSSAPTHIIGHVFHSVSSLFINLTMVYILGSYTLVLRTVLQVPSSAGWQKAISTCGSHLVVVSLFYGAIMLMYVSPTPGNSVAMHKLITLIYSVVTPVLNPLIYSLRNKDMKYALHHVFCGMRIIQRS

CC1=NC(C)C(C)S1 (configuration not stated)
not listed: OR11H7 (Homo sapiens) | OR12D1 (Homo sapiens) | OR13C7 (Homo sapiens)
inactive: all other assays above

CC1CCCCCCCCCCCCC(=O)C1 (configuration not stated)
inactive: all assays above
